Data on 21 molecules can be found in publication PMC6583924 (European journal of medicinal chemistry, 2017).

The target in one data set is (h)V1a (Homo sapiens, UniProt P37288). Nature of the data set: In vitro V1a binding assay. The conditions noted are these: for inhibition at 0.01 µM: read-out: % Binding inhibition (10^−8M); for inhibition at 0.001 µM: read-out: % Binding inhibition (10^−9M); for V1a binding affinity (in words): structure-activity discussion of Tables 1 and 2. An outline of the steps:
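[3H]AVP (0.3 nM; KD 0.5 nM) competition binding on human recombinant V1a expressed in CHO cells, 60 min at RT. Nonspecific binding was defined with 1 µM AVP. Test compounds were run at selected concentrations, two independent experiments each in duplicate, with % binding inhibition recorded. IC50 came from a one-site sigmoidal variable-slope fit; Ki was calculated by Cheng–Prusoff.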

Another data set in a line: Lipophilicity logD7,4. The data set is classed as physicochemical. The note with it: pH 7.4.
In another data set the test system is CD-1 mouse brain. Nature of the data set: Effect of anesthetics on radiotracer brain uptake in CD-1 mice. The class given is in vivo. The conditions noted are these: anesthetic ip 80 mg/kg, 30 min prior the radiotracer; 30 min after radiotracer.
A further data set concerns the target V2. The note with it: read-out: Ki V2; cited from earlier work.

Sequence of (h)V1a (P37288 whole entry): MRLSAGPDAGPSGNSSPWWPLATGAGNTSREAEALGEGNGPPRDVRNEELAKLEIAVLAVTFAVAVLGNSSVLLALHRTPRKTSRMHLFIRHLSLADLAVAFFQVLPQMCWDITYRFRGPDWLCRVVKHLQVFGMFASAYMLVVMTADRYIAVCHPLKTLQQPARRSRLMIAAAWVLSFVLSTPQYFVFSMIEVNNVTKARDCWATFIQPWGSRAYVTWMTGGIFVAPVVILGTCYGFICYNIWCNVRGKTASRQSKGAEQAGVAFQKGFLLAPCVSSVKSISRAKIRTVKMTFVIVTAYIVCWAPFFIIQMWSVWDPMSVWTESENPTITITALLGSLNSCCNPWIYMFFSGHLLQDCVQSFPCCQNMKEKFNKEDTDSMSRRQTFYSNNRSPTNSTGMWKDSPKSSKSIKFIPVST

Consider `Cc1ccncc1-c1ccc(C(=O)N2CC3(C)CC2CC(C)(C)C3)c(F)c1` (centres unmarked) [8l, (2Fluoro-4-(4-methylpyridin-3-yl)phenyl)(1,3,3-trimethyl-6-aza-bicyclo[3.2.1]octan-6yl)methanone], for which, at (h)V1a, the inhibition at 0.01 µM came out at 19.8%, the inhibition at 0.001 µM is 2.4% and the “V1a binding affinity (in words)” value is on record as “poor V1a binding affinity”. In addition, in the data set “Lipophilicity logD7,4”, the logD came out at 4.5.

On to `COc1cc(C(=O)N2CC3(C)CC2CC(C)(C)C3)ccc1-c1ccc(F)nc1` (centres unmarked) [8a, (4-(6Fluoropyridin-3-yl)-3-methoxyphenyl)(1,3,3-trimethyl-6-aza-bicyclo[3.2.1]octan-6yl)methanone], for which, at (h)V1a, the inhibition at 0.01 µM is 33.9%, the inhibition at 0.001 µM was 2.9% and the “V1a binding affinity (in words)” value is given as “lower binding affinity compared to the lead 1”. This molecule also came in with a logD in “Lipophilicity logD7,4” of 3.9.

As to `Cc1ccccc1-c1ccc(C(=O)N2CC3(C)CC2CC(C)(C)C3)cc1` (centres unmarked) [8g, (2’-Methylbiphenyl-4-yl)(1,3,3-trimethyl-6-aza-bicyclo[3.2.1]octan-6-yl)methanone], at (h)V1a, the inhibition at 0.01 µM turned out to be 84.3%, the inhibition at 0.001 µM amounted to 23.7% and the “V1a binding affinity (in words)” value is on record as “good binding affinity”. In the data set “Lipophilicity logD7,4”, this molecule returned a logD of 5.

On to `COc1cc(C(=O)NC23CC4CC(CC(C4)C2)C3)ccc1-c1c[nH]c2ccccc12` [13d, N-Adamantan-1-yl-4-(1H-indol-3-yl)-3-methoxybenzamide], for which, at (h)V1a, the inhibition at 0.01 µM is 4.8% and the inhibition at 0.001 µM stood at 7.4%. The molecule further came in with a logD in “Lipophilicity logD7,4” of 5.8.

With `COc1cc(C(=O)N2CCN(C)CC2)ccc1-c1c[nH]c2ccccc12` [13a, (4-(1H-Indol-3-yl)-3-methoxyphenyl)(4-methylpiperazin-1-yl)methanone], on (h)V1a, the inhibition at 0.01 µM was 4.7% and the inhibition at 0.001 µM was 15.7%. This molecule registered a logD in “Lipophilicity logD7,4” of 0.7.

`COc1cc(C(=O)N2CC3(C)CC2CC(C)(C)C3)ccc1-c1c[nH]c2cnccc12` (centres unmarked) [8e, (3Methoxy-4-(1H-pyrrolo[2,3-c]pyridin-3-yl)phenyl)(1,3,3-trimethyl-6-aza-bicyclo[3.2.1]octan-6yl)methanone]: on (h)V1a, the inhibition at 0.01 µM is 44.2% and the inhibition at 0.001 µM is -4.7%. Moreover, the logD in “Lipophilicity logD7,4” is 3.5.

For the molecule `Cc1ncccc1-c1ccc(C(=O)N2CC3(C)CC2CC(C)(C)C3)cc1` (centres unmarked) [8j, (4-(2-Methylpyridin-3-yl)phenyl)(1,3,3-trimethyl-6-aza-bicyclo[3.2.1]octan-6-yl)methanone], at (h)V1a, the inhibition at 0.01 µM worked out at 18.2% and the inhibition at 0.001 µM is -6.6%. In the data set “Lipophilicity logD7,4”, this molecule had a logD of 4.4.

On to `CNC1(c2ccccc2Cl)CCCCC1=O` (centres unmarked) [Ketamine], for which the “Effect on radiotracer brain uptake” value in the data set on CD-1 mouse brain is reported as “did not significantly change”.

In the case of `COc1cc(C(=O)N2CC3(C)CC2CC(C)(C)C3)ccc1-c1cccnc1F` (centres unmarked) [8b, (4-(2Fluoropyridin-3-yl)-3-methoxyphenyl)(1,3,3-trimethyl-6-aza-bicyclo[3.2.1]octan-6yl)methanone], at (h)V1a, the inhibition at 0.01 µM worked out at 16%, the inhibition at 0.001 µM was determined as 9.7% and the “V1a binding affinity (in words)” value is reported as “lower binding affinity compared to the lead 1”. This molecule yielded a logD in the data set “Lipophilicity logD7,4” of 4.

As to `COc1cc(C(=O)Nc2ccc(F)cc2)ccc1-c1c[nH]c2ccccc12` [13e, N-(4-Fluorophenyl)-4-(1H-indol-3-yl)-3-methoxybenzamide], at (h)V1a, the inhibition at 0.01 µM stood at 4.6% and the inhibition at 0.001 µM worked out at 5%. The molecule also yielded a logD in the data set “Lipophilicity logD7,4” of 3.2.

In the case of `Cc1ccccc1-c1ccc(C(=O)N2CC3(C)CC2CC(C)(C)C3)c(F)c1` (centres unmarked) [8k, (3-Fluoro-6’-methylbiphenyl-4-yl)(1,3,3-trimethyl-6-aza-bicyclo[3.2.1]octan-6-yl)methanone], on (h)V1a, the inhibition at 0.01 µM came out at 81.2%, the inhibition at 0.001 µM stood at 22.8% and the “V1a binding affinity (in words)” value is “good binding affinity”. In “Lipophilicity logD7,4”, this molecule had a logD of 5.8.

Take `COc1cc(C(=O)N2CC3(C)CC2CC(C)(C)C3)ccc1-c1c[nH]c2ccncc12` (centres unmarked) [8f, (3Methoxy-4-(1H-pyrrolo[3,2-c]pyridin-3-yl)phenyl)(1,3,3-trimethyl-6-aza-bicyclo[3.2.1]octan-6yl)methanone]: at (h)V1a, the inhibition at 0.01 µM was found to be 39.5% and the inhibition at 0.001 µM turned out to be 5.2%. The same molecule showed a log distribution coefficient (logD) in “Lipophilicity logD7,4” of 2.8.

For `Cc1ccncc1-c1ccc(C(=O)N2CC3(C)CC2CC(C)(C)C3)cc1` (centres unmarked) [8i, (4-(4-Methylpyridin-3-yl)phenyl)(1,3,3-trimethyl-6-aza-bicyclo[3.2.1]octan-6-yl)methanone], on (h)V1a, the inhibition at 0.01 µM amounted to 43.9% and the inhibition at 0.001 µM worked out at 12.8%. This molecule also registered a logD in the data set “Lipophilicity logD7,4” of 4.4.

`COc1cc(C(=O)N2CCCN(C)CC2)ccc1-c1c[nH]c2ccccc12` [13c, (4-(1H-Indol-3-yl)-3-methoxyphenyl)(4-methyl-1,4-diazepan-1-yl)methanone]: on (h)V1a, the inhibition at 0.01 µM was 6.2% and the inhibition at 0.001 µM turned out to be 5.7%. In the data set “Lipophilicity logD7,4”, this molecule displayed a logD of 0.2.

Regarding `Cc1cnccc1-c1ccc(C(=O)N2CC3(C)CC2CC(C)(C)C3)cc1` (centres unmarked) [8h, (4-(3-Methylpyridin-4-yl)phenyl)(1,3,3-trimethyl-6-aza-bicyclo[3.2.1]octan-6-yl)methanone], at (h)V1a, the inhibition at 0.01 µM was 28.9% and the inhibition at 0.001 µM came to 10.5%. In addition, the logD in the data set “Lipophilicity logD7,4” came to 4.4.

For `COc1cc(C(=O)N2CC3(C)CC2CC(C)(C)C3)ccc1-c1cn(C)c2ccccc12` (centres unmarked) [8c, (3Methoxy-4-(1-methyl-1H-indol-3-yl)phenyl)(1,3,3-trimethyl-6-aza-bicyclo[3.2.1]octan-6yl)methanone], on (h)V1a, the inhibition at 0.01 µM was found to be 18.7%, the inhibition at 0.001 µM came to 1.8% and the “V1a binding affinity (in words)” value is “decrease in binding affinity”. Besides, the logD in the data set “Lipophilicity logD7,4” was found to be 6.

Regarding `CC1(C)CC2CC(C)(CN2C(=O)c2ccc(-c3c[nH]c4ccccc34)c(OCCF)c2)C1` (centres unmarked) [6c, (3-(2fluoroethoxy)-4-(1H-indol-3-yl)phenyl)(1,3,3-trimethyl-6-aza-bicyclo[3.2.1]octan-6yl)methanone], at (h)V1a, the inhibition at 0.01 µM was found to be 92.6%, the inhibition at 0.001 µM is 45.1% and the “V1a binding affinity (in words)” value is “high binding affinity”. The molecule further showed a logD in the data set “Lipophilicity logD7,4” of 4.9.

For the molecule `COc1cc(C(=O)N2CCC(F)(F)CC2)ccc1-c1c[nH]c2ccccc12` [13b, (4-(1H-Indol-3-yl)-3-methoxyphenyl)(4,4-difluoropiperidin-1-yl)methanone], on (h)V1a, the inhibition at 0.01 µM was found to be 9% and the inhibition at 0.001 µM worked out at 13.7%. In “Lipophilicity logD7,4”, the logD is 1.6.

As to `CC1(C)CC2CC(C)(CN2C(=O)c2ccc(-c3c[nH]c4ccccc34)cc2F)C1` (centres unmarked) [6b, (2-Fluoro-4-(1H-Indol-3-yl)phenyl)(1,3,3-trimethyl-6-aza-bicyclo[3.2.1]octan-6-yl)methanone], at (h)V1a, the inhibition at 0.01 µM worked out at 77.1%, the inhibition at 0.001 µM was determined as 33.4% and the “V1a binding affinity (in words)” value is recorded as “lower binding affinity compared to the lead 1”. The molecule also came in with a pH-dependent lipophilicity (logD) in “Lipophilicity logD7,4” of 4.8.

With `COc1cc(C(=O)N2C[C@]3(C)C[C@H]2CC(C)(C)C3)ccc1-c1c[nH]c2ccccc12` [(1S,5R)-1, (4-(1Hindol-3-yl)-3-methoxyphenyl)((1S,5R)-1,3,3-trimethyl-6-azabicyclo[3.2.1]octan-6-yl)methanone], the Ki on V2 was 600 nM. At (h)V1a, the Ki was 0.66 nM, the inhibition at 0.01 µM amounted to 87.9% and the inhibition at 0.001 µM amounted to 51.4%. In “Lipophilicity logD7,4”, this molecule displayed a logD of 4.7.

For the molecule `COc1cc(C(=O)N2CC3(C)CC2CC(C)(C)C3)ccc1-c1c[nH]c2ncccc12` (centres unmarked) [8d, (3Methoxy-4-(1H-pyrrolo[2,3-b]pyridin-3-yl)phenyl)(1,3,3-trimethyl-6-aza-bicyclo[3.2.1]octan-6yl)methanone], at (h)V1a, the inhibition at 0.01 µM stood at 28.7% and the inhibition at 0.001 µM was 4.4%. In the data set “Lipophilicity logD7,4”, this molecule gave a logD of 2.9.
